Active and inactive are the calls of the source. The rule behind the calls is not given here.
Key:
Hepatitis C virus [1] = experiment: Antiviral activity against HCV genotype 1b Con1 infected in human HuH5.2 cells assessed as reduction in viral replication incubated for 3 days by luciferase reporter gene assay; assay type: functional, organism-based, Hepacivirus hominis; settings: subtype 1b Con1, Huh-5-2, 72 h
In short: (§1)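 Stable subgenomic replicon cell lines (Huh5-2 HCV 1b Con1 firefly luciferase; Huh7.5-3a S52, Huh7.5-4a ED43; Huh7-D2 DENV2 16681 Renilla luciferase) seeded 1×10^4 cells/well, 24 h at 37 °C, then serial compound dilutions in complete DMEM without G418 for 3 days at 37 °C. Lysate F-Luc or R-Luc (12 μM coelenterazine, pH 7.4 buffer) normalized to Bradford protein, expressed as % of DMSO control. EC50 from nonlinear regression of log concentration.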

Hepatitis C virus [2] = experiment: Antiviral activity against HCV genotype 4a ED43 infected in human HuH7.5 cells assessed as reduction in viral replication incubated for 3 days by luciferase reporter gene assay; assay type: functional, organism-based, Hepacivirus hominis; settings: subtype 4a ED43, Huh7.5, 72 h; in short: as §1
[3] = Selectivity index, ratio of CC50 for human Huh5.2 cells to EC50 for HCV genotype 1b Con1; assay type: toxicity; settings: read-out: Ratio CC50/EC50
In short: (§2)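 Viability read as intracellular ATP, not MTT: 10^4 Huh5-2 cells/well, after 24 h exposed to compounds 72 h at 37 °C, 5% CO2, lysed, luminescent ATP kit read, ATP normalized to protein. CC50 versus DMSO control via nonlinear regression of log concentration; mean ± SD of three independent experiments in triplicate. SI = CC50/EC50.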

[4] = Selectivity index, ratio of CC50 for human Huh5.2 cells to EC50 for HCV genotype 4a ED43; assay type: toxicity; settings: read-out: Ratio CC50/EC50; in short: as §2
Trypanosoma brucei = experiment: Antitrypanosomal activity against Trypanosoma brucei 221 bloodstream form assessed as inhibition of growth incubated for 4 days by resazurin dye based fluorescence assay; assay type: functional, organism-based; settings: Trypanosoma brucei, 221, 96 h
Trypanosoma cruzi = experiment: Antitrypanosomal activity against Trypanosoma cruzi strain CL Brener epimastigotes form assessed as inhibition of growth incubated for 4 days by resazurin dye based fluorescence assay; assay type: functional, organism-based; settings: 96 h
[5] = Cytotoxicity against rat L6 cells assessed as reduction in cell viability incubated for 6 days by resazurin dye based fluorescence assay
In short: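 Rat skeletal myoblast L6 cells seeded in triplicate at 1 × 10⁴ mL⁻¹ in growth medium containing a range of compound concentrations, 6 days at 37 °C; resazurin added, 8 h further, fluorescence read. CC50 = concentration giving 50% growth inhibition; mean of triplicate experiments ± SEM.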

[6] = Selectivity index, ratio of CC50 for rat L6 cells to EC50 for Trypanosoma brucei 221 bloodstream form; assay type: toxicity; settings: read-out: Ratio CC50/EC50
In short: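 T. brucei strain 221 bloodstream forms in modified Iscove's medium diluted to 2.5 × 10⁴ mL⁻¹, eight-point concentration curves at 37 °C; resazurin added after 48 h, further 16 h incubation; fluorescence at excitation 545 nm, emission 590 nm. EC50 and EC90 from triplicate experiments. SI = L6 CC50/EC50.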

[7] = Selectivity index, ratio of CC50 for rat L6 cells to EC50 for Trypanosoma cruzi strain CL Brener epimastigotes; assay type: toxicity; settings: read-out: Ratio CC50/EC50
[8] = Cytotoxicity against human HuH5.2 cells assessed as reduction in cell viability incubated for 72 hrs by measuring intracellular ATP levels
[9] = biological target: RNA-directed RNA polymerase (Hepacivirus hominis, UniProt O39930); experiment: Inhibition of HCV genotype 1b NS5B RNA dependent RNA polymerase; design: species or system Hepatitis C virus subtype 1b
Hepatitis C virus [10] = experiment: Antiviral activity against HCV genotype 3a S52 infected in human HuH7.5 cells assessed as reduction in viral replication incubated for 3 days by luciferase reporter gene assay; assay type: functional, organism-based, Hepacivirus hominis; settings: subtype 3a S52, Huh7.5, 72 h; in short: as §1
dengue virus type 2 = experiment: Antiviral activity against DENV 2 16681 infected in human HuH7 cells assessed as reduction in viral replication incubated for 3 days by luciferase reporter gene assay; assay type: functional, organism-based; settings: Dengue virus, 16681, Huh-7, 72 h; in short: as §1
[11] = Selectivity index, ratio of CC50 for human Huh5.2 cells to EC50 for HCV genotype 3a S52; assay type: toxicity; settings: read-out: Ratio CC50/EC50; in short: as §2
[12] = Selectivity index, ratio of CC50 for human Huh5.2 cells to EC50 for DENV2 16681; assay type: toxicity; settings: read-out: Ratio CC50/EC50
Hepatitis C virus [13] = experiment: Antiviral activity against HCV genotype 4a ED43 infected in human HuH7.5 cells assessed as reduction in viral RNA at 0.01 to 10 uM incubated for 3 days by qRT-PCR analysis; assay type: functional, organism-based; settings: Hepacivirus hominis, subtype 4a ED43
In short: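 Huh7.5-4a replicon cells treated with serial dilutions or DMSO; (+) strand HCV RNA quantified by RT-qPCR, normalized to housekeeping gene YWHAZ mRNA, expressed as percentage of solvent-treated control.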

Hepatitis C virus [14] = experiment: Antiviral activity against HCV genotype 4a ED43 infected in human HuH7.5 cells assessed as reduction in viral NS5A expression at 2 to 5 uM incubated for 3 days by immunofluorescence assay; assay type: functional, organism-based; settings: Hepacivirus hominis, subtype 4a ED43
In short: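 Huh7.5-4a replicon cells given serial compound dilutions or DMSO; HCV NS5A detected by indirect immunofluorescence, nuclei stained with propidium iodide as viability control, confocal imaging.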

[15] = Inhibition of HCV genotype 1b NS3/4A protease; design: species or system Hepatitis C virus subtype 1b

RNA-directed RNA polymerase, sequence (O39930 whole entry): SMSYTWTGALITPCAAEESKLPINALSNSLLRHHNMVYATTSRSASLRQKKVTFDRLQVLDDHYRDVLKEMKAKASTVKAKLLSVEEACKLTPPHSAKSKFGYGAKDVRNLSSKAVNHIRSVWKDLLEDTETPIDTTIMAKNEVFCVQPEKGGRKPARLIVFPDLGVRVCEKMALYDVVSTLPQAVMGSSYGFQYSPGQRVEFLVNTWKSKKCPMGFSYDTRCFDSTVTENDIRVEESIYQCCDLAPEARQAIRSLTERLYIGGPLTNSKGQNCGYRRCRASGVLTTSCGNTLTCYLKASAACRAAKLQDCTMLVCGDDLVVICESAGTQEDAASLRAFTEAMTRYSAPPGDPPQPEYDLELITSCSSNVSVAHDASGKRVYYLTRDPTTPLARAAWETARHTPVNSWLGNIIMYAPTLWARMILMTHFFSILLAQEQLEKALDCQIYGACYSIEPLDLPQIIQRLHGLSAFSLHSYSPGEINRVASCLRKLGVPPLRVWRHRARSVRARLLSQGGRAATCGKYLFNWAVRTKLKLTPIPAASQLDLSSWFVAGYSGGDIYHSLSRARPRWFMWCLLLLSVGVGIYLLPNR

## O=C(CN1C(=O)N(Cc2ccccc2)C2(CCCc3ccccc32)C1=O)NO (centres undefined)
Hepatitis C virus [1]
  EC50: 320 nM
Hepatitis C virus [2]
  EC50: 70 nM
[3]
  selectivity ratio: 28
[4]
  selectivity ratio: 127
Trypanosoma brucei
  EC50: 50 nM
  EC90: 77 nM
Trypanosoma cruzi
  EC50: 960 nM
  EC90: 1710 nM
[5]
  CC50 at 144 h: 3170 nM
[6]
  selectivity ratio: 63
[7]
  selectivity ratio: 3
[8]
  CC50 at 72 h: 8900 nM

## CC(C)OC(=O)[C@H](C)N[P@](=O)(OC[C@H]1O[C@@H](n2ccc(=O)[nH]c2=O)[C@](C)(F)[C@@H]1O)Oc1ccccc1 [SOFOSBUVIR]
[9]
  EC50: 102 nM

## O=C(CN1C(=O)CNC2(CCCCCC2)C1=O)NO
Trypanosoma brucei
  EC50: 1870 nM
  EC90: 2530 nM

## O=C(CN1C(=O)N(Cc2ccccc2)C2(CCCCc3ccccc32)C1=O)NO (centres undefined)
Hepatitis C virus [1]
  EC50: 1000 nM
Hepatitis C virus [2]
  EC50: 120 nM
[3]
  selectivity ratio: 5
[4]
  selectivity ratio: 45
Trypanosoma brucei
  EC50: 13 nM
  EC90: 18 nM
Trypanosoma cruzi
  EC50: 495 nM
  EC90: 940 nM
[5]
  CC50 at 144 h: 7850 nM
[6]
  selectivity ratio: 604
[7]
  selectivity ratio: 16
[8]
  CC50 at 72 h: 5450 nM

## CN1C(=O)N(CC(=O)NO)C(=O)C12CCc1ccccc12 (centres undefined)
Hepatitis C virus [1]
  EC50: 1410 nM
Hepatitis C virus [2]
  EC50: 210 nM
[3]
  selectivity ratio: 19
[4]
  selectivity ratio: 128
Trypanosoma brucei
  EC50: 1220 nM
  EC90: 1930 nM
Trypanosoma cruzi
  EC50: > 30000 nM
[5]
  CC50 at 144 h: 550000 nM
[6]
  selectivity ratio: 451
[8]
  CC50 at 72 h: 26900 nM

## O=C(CN1C(=O)NC2(CCCCc3ccccc32)C1=O)NO (centres undefined)
Hepatitis C virus [1]
  EC50: 250 nM
Hepatitis C virus [10]
  EC50: 80 nM
Hepatitis C virus [2]
  EC50: 100 nM
Dengue virus type 2
  EC50: 16300 nM
[3]
  selectivity ratio: 794
[11]
  selectivity ratio: 2480
[4]
  selectivity ratio: 1980
[12]
  selectivity ratio: 12
Hepatitis C virus [13]
  Activity: Active
Hepatitis C virus [14]
  Activity: Active
Trypanosoma brucei
  EC50: 400 nM
  EC90: 520 nM
Trypanosoma cruzi
  EC50: > 30000 nM
[5]
  CC50 at 144 h: 125000 nM
[6]
  selectivity ratio: 313
[8]
  CC50 at 72 h: 198000 nM

## O=C1NC(=O)C2(CCc3ccccc32)N1 (centres undefined)
Hepatitis C virus [1]
  EC50: > 10000 nM
Trypanosoma brucei
  EC50: > 50000 nM
Trypanosoma cruzi
  EC50: > 500000 nM
[5]
  CC50 at 144 h: > 500000 nM
[8]
  CC50 at 72 h: > 10000 nM

## CC[C@@H]1[C@@H]2CN(C(=O)[C@H](C(C)(C)C)NC(=O)O[C@@H]3C[C@H]3CCCCC(F)(F)c3nc4ccc(OC)cc4nc3O2)[C@@H]1C(=O)N[C@]1(C(=O)NS(=O)(=O)C2(C)CC2)C[C@H]1C(F)F
[15]
  EC50: 3.3 nM

— ChEMBL document CHEMBL4373658, “Scaffold hybridization strategy towards potent hydroxamate-based inhibitors of Flaviviridae viruses and Trypanosoma species” (Medchemcomm, 2019)
